# Screening results from PubChem.
# MEKK2wt PB1 HTS: raises or lowers MEK5 binding to wildtype human MEKK2 PB1 domain | binding response (% of control), % at 10 µM | AID 1531 | Q9Y2U5 | bead flow cytometry, Alexa488-MEK5 binding to MEKK2 WT; actives lie on both sides | actives 1.1% (n = 290,000); in the data active = binding response below about 67% or above about 130%
# DSG3 Ab inh: inhibitors of pemphigus antibody binding to human desmoglein-3; actives 0.48% (n = 310,000); DSG3-coupled beads, scFv-anti-DSG3-GFP binding, flow cytometry; stronger effect = lower value; binding (percent of control), % at 10 µM; P32926;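 active = binding more than 3 SD below its plate's average and above zero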;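 note: hits lower antibody fragment binding to DSG3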
# MEKK2mut PB1 HTS: signal of MEK5 binding to mutant human MEKK2 PB1 domain; actives 0.35% (n = 290,000); bead flow cytometry, Alexa488-MEK5 binding to MEKK2 mutant; percent response, % at 10 µM; in the data active = percent response above about 24%, passing the limit was not always enough
# MEKK3 PB1 HTS: MEKK3-MEK5 PB1 interaction, increase or decrease | bead-based flow cytometry, Alexa488-MEK5 binding to MEKK3; actives lie on both sides; 0 = blocked by unlabeled MEK5, 100 = vehicle | binding response (% of control), % at 10 µM | actives 1.4% (n = 290,000);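 active = binding response more than 3 SD above or below the average of its plate-row segment, actives on both sides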;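 note: Alexa488 bead fluorescence after subtracting the streptavidin-only scavenger bead signal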
# UBC13 inh: blocks human UBC13 polyubiquitin chain formation. P61088. TR-FRET. inhibition, % at 20 µM. actives 0.47% (n = 330,000). AID 485273; in the data active = inhibition above about 45%, passing the limit was not always enough
# Apaf1 inhib: inhibitors of human Apaf-1 apoptosome; O14727; reconstituted apoptosome caspase-3 activity, DEVD-Rh110 fluorescence; inhibition, % at 20 µM; actives 0.71% (n = 330,000); AID 489030; active = inhibition of at least 40% at 20 µM;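 note: plate controls were DMSO wells for no effect and DEVD-CHO caspase inhibitor wells for full effect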
#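 detection = Rh110 fluorescence intensity | test system = biochemical Apaf-1 apoptosome reconstitution | also added = cytochrome c and DEVD-Rh110 substrate | schedule = 30 min plus 50 min, RT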
# An asterisk follows results filed as active; ? = inconclusive; / = no result shown; [ ] = remark or other dose. Shown are actives, neighbours in structure and some others; about 3.2% of the full set was active somewhere.
SMILES,MEKK2wt PB1 HTS,DSG3 Ab inh,MEKK2mut PB1 HTS,MEKK3 PB1 HTS,UBC13 inh,Apaf1 inhib
Cc1nc2ccc(NC(=O)CCS(=O)(=O)c3ccc(Cl)cc3)cc2s1,100,-174*,2,99,-1,5
CCNc1c([N+](=O)[O-])c(=O)oc2ccccc12,104,98,-1,108,0,-1
Cc1cc(C(F)(F)F)c(C#N)c(SCC(=O)Nc2nc3ccccc3s2)n1,57*,125,45,117,4,4
Cc1ccc(Nc2nc(N/N=C/c3c[nH]c4ccccc34)nc(N3CCOCC3)n2)cc1,121,96,2,145*,23,7
CCC(C)Nc1ccc(NC(C)CC)cc1 (stereo not drawn),/,97,/,/,-11,43*
CCOC(=O)c1ccc(-c2ccc(/C=N/NC(=O)c3cncc(Br)c3)o2)cc1,92,75*,1,96,-13,4
c1ccc2sc(NC3=NCN(CCN4CCOCC4)CN3)nc2c1,91,78*,-15,95,10,-9
O=C(CCN1C(=O)/C(=C/c2cccc(Br)c2)SC1=S)NNC(=O)c1cccnc1,103,83*,3,101,-20,5
Cc1ccccc1-n1c(SCC(=O)Nc2c(C)cccc2C)nc(O)cc1=O,100,/,2,102,-1,15
CC(=O)N1CCc2c(sc(NC(=O)c3cccc(N4C(=O)CCC4=O)c3)c2C(N)=O)C1,101,96,8,104,-13,57*
O=C(CSc1ccccc1C(=O)O)NC1CCCCCC1,91,93,-11,91,3,-24
Cc1ccc(NC(=O)c2sc(N)nc2-c2ccc([N+](=O)[O-])cc2)cc1C,82,63*,-24,86,-10,-3
CC1=CC(=C(C#N)C#N)C=C(C)N1Cc1ccc(Cl)cc1,100,-3.8*,-2,99,10,8
N#CC1=C(N)Oc2n[nH]c(-c3cccs3)c2C1c1ccncc1 (stereo not drawn),106,/,0,110,-13,-3
O=C(NCc1ccccc1)/C(=C\c1ccc(F)cc1)NC(=O)c1ccco1,/,102,/,/,/,/
COC1=CC(=Cc2c(N)n3nc(CC(=O)N4CCCCC4)sc3nc2=O)C=C(OC)C1=O,70*[inhibitor],?,-14,82*[inhibitor],-121,4
Cc1ccc(SCc2cc(-c3ccc(Cl)cc3)no2)cc1,/,103,/,/,3,78*
O=C(Cn1nnc2ccccc21)N/N=C\c1cccs1,107,97,11,103,-11,11
CCOc1ccc2nc(NC(=O)COC)sc2c1,113,98,2,112,-3,2
CCCc1c(C)nc(N2CCN(c3ccccc3F)CC2)[nH]c1=O,108,96,5,105,3,-7
COc1ccccc1/C=C/C(=O)OCC(=O)c1c(N)n(C)c(=O)n(C)c1=O,112,96,5,110,-5,2
O=C(CSc1nc2ccccc2n1Cc1ccc(Cl)cc1)N/N=C/c1ccccc1C(=O)O,96,96,0,100,-2,9
Cc1ccc(C(=O)N/C(=C\c2ccc(-c3ccccc3[N+](=O)[O-])o2)C(=O)NCCCN2CCOCC2)cc1,112,105,8,103,-23,65*
COc1ccc(S(=O)(=O)NCC(=O)N(CC(=O)NCC2CCCO2)c2c(C)cccc2C)cc1 (stereo not drawn),103,/,3,102,4,2
CC1N=C(SCC(=O)c2ccc(F)cc2)N2C(C)N=C(SCC(=O)c3ccc(F)cc3)N12 (stereo not drawn),/,94,/,/,/,/
SMILES,MEKK2wt PB1 HTS,DSG3 Ab inh,MEKK2mut PB1 HTS,MEKK3 PB1 HTS,UBC13 inh,Apaf1 inhib
Cc1ccsc1C(=O)NC1CCCN(Cc2ccc(Cl)cc2)C1 (stereo not drawn),106,136,0,102,0,19
CC(=O)Nc1ccccc1N(CC(O)Cn1c2ccccc2c2ccccc21)S(=O)(=O)c1ccc(C)cc1 (stereo not drawn),106,87,0,138*,-4,10
CCc1ccc(CNC(=O)C2CCN(S(=O)(=O)N3CCCCC3)CC2)cc1,/,107,/,/,/,/
O=C1[C@H]2[C@@H](c3ccc(F)cc3)N3C(=O)N(c4cccc(Br)c4)C(=O)[C@@]3(Cc3ccc(Cl)cc3)[C@H]2C(=O)N1C1CCCCC1,98,-6.5*,0,102,-27,11
CSc1nc(C2CC2)cc(-c2cccs2)c1C#N,/,8.8*,/,/,4,7
Cc1ccc(O)c(NC(=O)CSc2ccc(Cl)cc2)c1,98,3.0*,-1,102,14,7
O=S(=O)(c1ccccc1)N1N=C(c2ccc(Br)cc2)CC1c1ccco1 (stereo not drawn),17*,93,17,102,-4,7
Cc1ccc(S(=O)(=O)N2CCC3(CC2)OCCO3)s1,99,107,-3,101,-7,0
CC(C)(C)C(=O)OCCn1c(=O)c2cc3c(=O)n(CCOC(=O)C(C)(C)C)c(=O)c3cc2c1=O,2.0*[inhibitor],/,-16,2.0*[inhibitor],-4,15
Cc1cc(C)c2sc(N(CCCN(C)C)C(=O)c3ccc(S(=O)(=O)N4CCCc5ccccc54)cc3)nc2c1,/,119,/,/,62*,37
COc1ccc(C(=O)N2C=Cc3ccccc3C2C(N)=O)cc1 (stereo not drawn),/,106,/,/,/,/
COc1ccc(NC(=O)Nc2nnc(C(C)(C)C)s2)cc1,-4.0*,110,6,108,9,-1
Cc1nc2nc(SCC(=O)NCc3ccco3)nn2c(C)c1Cc1c(F)cccc1Cl,100,105,-1,97,0,-1
Clc1ccc(CSc2ccc(-c3ccccn3)nn2)cc1,/,13*,/,/,8,-9
Cc1cccc(C)c1OCc1nnc(SCC(=O)Nc2nccs2)n1-c1ccccc1,101,34*,-1,101,9,4
CS(=O)(=O)Nc1ccc(C2=NN(S(=O)(=O)c3ccc(F)cc3)C(c3ccco3)C2)cc1 (stereo not drawn),3.0*,113,18,99,-5,-3
CCC1(CCC(C)C)SC(N)=NC1=O (stereo not drawn),/,98,/,/,/,/
CC(C)(C)OC(=O)N1CCC(CC2CC(c3cccc(Br)c3)=NO2)(C(=O)NCC2CCCCC2)CC1 (stereo not drawn),108,104,1,108,-10,21
COc1cccc(-c2nnc(-c3ccc(C(F)(F)F)cc3)o2)c1,96,110,-2,112,11,-1
COCCn1c(=O)c2cc3c(=O)n(CCOC)c(=O)c3cc2c1=O,99,104,3,102,6,-15
COC(=O)c1[nH]c2ccc(C)cc2c1NC(=O)CN1CCCc2ccccc21,-9.0*,122,15,92,0,30
Cc1ccccc1-c1nc(CS(=O)CC(=O)NC2CCCCC2)c(C)o1 (stereo not drawn),99,79,0,100,-2,-1
